Experimental data reported in ChEMBL document CHEMBL1154864, “Oblongolides from the endophytic fungus Phomopsis sp. BCC 9789” (J Nat Prod, 2010).
In brackets after ≈: the same amount, converted by molar mass.

What was measured:
Vero = assay: Cytotoxicity against African green monkey Vero cells by SRB assay; type: cell-based; details: Chlorocebus sabaeus
Procedure, shortened: (§1)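 Colorimetric cytotoxicity assay run on oral human epidermal carcinoma (KB), human breast cancer (BC), human small-cell lung cancer (NCI-H187) and African green monkey kidney fibroblast (Vero) cells. IC50 values are reported in µM.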

KB = assay: Cytotoxicity against human KB cells by SRB assay; type: functional, cell-based; procedure, shortened: as §1
[1] = system: Mycobacterium tuberculosis; assay: Antituberculosis activity against Mycobacterium tuberculosis H37Ra after 4 days by Alamar blue assay; type: functional; details: 96 h
Procedure, shortened: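 Microplate resazurin (Alamar Blue) growth-inhibition assay against M. tuberculosis H37Ra; MIC taken as the lowest concentration giving ≥90% growth inhibition.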

[2] = Cytotoxicity against human BC cells by SRB assay; type: functional, cell-based; procedure, shortened: as §1
NCI-H187 = assay: Cytotoxicity against human NCI-H187 cells by SRB assay; type: functional, cell-based; procedure, shortened: as §1
Human alphaherpesvirus 1 = assay: Antiviral activity against Herpes simplex virus type 1; type: functional, organism-based
Procedure, shortened: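 HSV-1 antiviral activity read out by a colorimetric method, with IC50 values in µM.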

Compound	IC50 (Vero) [µM]	IC50 (KB) [µM]	MIC [1] [µM]	IC50 [2] [µM]	IC50 (NCI-H187) [µM]	IC50 (Human alphaherpesvirus 1) [µM]
C[C@H]1CC[C@H]2[C@@H](C=C[C@@H]3[C@@H](O)O[C@@H](CO)C(=O)[C@@]32C)C1	> 178	> 71	> 178	> 71	> 71	–
Cc1ccc(O)c2c1C[C@@H](C)OC2=O	> 260	> 104	> 260	> 104	> 104	–
Nc1nc2c(ncn2COCCO)c(=O)[nH]1 [ACYCLOVIR]	–	–	–	–	–	13
COc1cccc2c1C(=O)c1c(O)c3c(c(O)c1C2=O)C[C@@](O)(C(=O)CO)C[C@@H]3O[C@H]1C[C@H](N)[C@H](O)[C@H](C)O1 [DOXORUBICIN]	–	0.24	–	–	0.08	–
Cc1c2ccncc2c(C)c2c1[nH]c1ccccc12 [ELLIPTECINE]	1.75	–	–	–	–	–
NNC(=O)c1ccncc1 [ISONIAZID]	–	–	0.36 (≈ 0.0494 µg/mL)	–	–	–
C[C@H]1CC[C@H]2[C@@H](C=C[C@]3(O)COC(=O)[C@]23C)C1 [OBLONGOLIDE C]	> 212	> 85	> 212	> 85	> 85	–
C[C@H]1CC[C@H]2[C@H](C1)[C@@H]1O[C@@H]1[C@@H]1COC(=O)[C@]21C [OBLONGOLIDE Q]	> 212	> 85	> 212	> 85	> 85	–
C[C@H]1CC[C@H]2[C@@H](C=C[C@@H]3CO[C@](C)(O)C(=O)[C@@]32C)C1 [OBLONGOLIDE T]	> 189	> 76	> 189	> 76	> 76	–
C[C@H]1CC[C@H]2[C@@H](C=C[C@@H]3COC(=O)[C@@](O)(CO)[C@@]32C)C1 [OBLONGOLIDE W1]	> 178	> 71	178 (≈ 49.9 µg/mL)	> 71	> 71	–
C[C@H]1CC[C@H]2[C@@H](C=C[C@@H]3COC(=O)[C@](O)(CO)[C@@]32C)C1 [OBLONGOLIDE W2]	> 178	> 71	> 178	> 71	> 71	–
C[C@H]1CC[C@H]2[C@@H](C=C[C@@H]3CO[C@@](O)(CO)C(=O)[C@@]32C)C1 [OBLONGOLIDE X]	96	> 71	> 178	> 71	> 71	–
CO[C@]1(C(C)=O)OC[C@H]2C=C[C@H]3C[C@@H](C)CC[C@@H]3[C@]21C [OBLONGOLIDE Y]	> 180	> 72	> 180	48	> 72	–
CC(=O)[C@@]1(OCCc2ccccc2)OC[C@H]2C=C[C@H]3C[C@@H](C)CC[C@@H]3[C@]21C [OBLONGOLIDE Z]	60	37	> 136	26	32	–
C[C@H]1CC[C@H]2[C@@H](C=C[C@@H]3COC(=O)[C@@]32C)C1 [OBLONGOLIDE]	> 227	> 91	227 (≈ 50 µg/mL)	> 91	> 91	–
